Assay results published in ChEMBL document CHEMBL5724801, “EUbOPEN Chemogenomics Library - Multiplex” (2024).
Values joined by “and” are separate entries in the source; they are usually repeats but may differ in a detail not shown here. Equal entries are not always repeated.

Tested on: HEK-293T
Test: Multiplex assay against HEK293T
Format: toxicity, cell-based
Conditions: human
Method in brief: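 Per cents of healthy-nucleus cells form the tubulin, mitochondrial-mass and membrane-permeability phenotype values. Live cells were stained at seeding with Hoechst33342, BioTracker Green Microtubule Cytoskeleton Dye, MitoTracker Red and Annexin V Alexa Fluor 680. After compound addition they were imaged on a CQ1 microscope at 37°C and 5% CO2, and CellPathfinder machine-learning gating split them into Hoechst high-intensity objects or normal cells, normal cells into healthy, pyknosed or fragmented nuclei, and pyknosed cells into mitotic or apoptotic.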

[1] = 12 h, 1 µM, compound concentration 1 uM
[2] = 12 h, 10 µM, compound concentration 10 uM
[3] = 24 h, 1 µM, compound concentration 1 uM
[4] = 24 h, 10 µM, compound concentration 10 uM
[5] = 48 h, 1 µM, compound concentration 1 uM
[6] = 48 h, 10 µM, compound concentration 10 uM

Compound: O=C1c2c(Br)c(Br)c(Br)c(Br)c2C(=O)N1c1ncc[nH]1
- Population Apoptotic (%) [1]: 13.1% and 15.91%
- Population Fragmented Nuclei (%) [1]: 2.88% and 4.84%
- Population Healthy Nuclei (%) [1]: 55.33% and 24.19%
- Population Hoechst High Intensity Objects (%) [1]: 0%
- Population Membrane Permeable-Phenotype (%) [1]: 0.52% and 0%
- Population Mitochondria Different-Phenotype (%) [1]: 30.21% and 20%
- Population Mitotic Cells (%) [1]: 86.9% and 84.09%
- Population Normal (%) [1]: 100%
- Population Pyknosed Nuclei (%) [1]: 41.79% and 70.97%
- Total Cell Count [1]: 347 and 124
- Population Apoptotic (%) [2]: 11.88% and 18.7%
- Population Fragmented Nuclei (%) [2]: 3.09% and 4.38%
- Population Hoechst High Intensity Objects (%) [2]: 0.28% and 0%
- Population Membrane Permeable-Phenotype (%) [2]: 0.82% and 0%
- Population Mitochondria Different-Phenotype (%) [2]: 30.74% and 20%
- Population Mitotic Cells (%) [2]: 88.12% and 81.3%
- Population Normal (%) [2]: 99.72% and 100%
- Population Pyknosed Nuclei (%) [2]: 28.37% and 76.88%
- Total Cell Count [2]: 357 and 160
- Population Apoptotic (%) [3]: 7.29% and 20.59%
- Population Fragmented Nuclei (%) [3]: 2.82% and 1.69%
- Population Healthy Nuclei (%) [3]: 81.23% and 40.68%
- Population Hoechst High Intensity Objects (%) [3]: 0%
- Population Membrane Permeable-Phenotype (%) [3]: 0.41% and 0%
- Population Mitochondria Different-Phenotype (%) [3]: 13.29% and 6.25%
- Population Mitotic Cells (%) [3]: 92.71% and 79.41%
- Population Normal (%) [3]: 100%
- Population Tubulin-Different-Phenotype (%) [3]: 8.59% and 6.25%
- Population Apoptotic (%) [4]: 15.38% and 16.98%
- Population Fragmented Nuclei (%) [4]: 2.6% and 2.87%
- Population Healthy Nuclei (%) [4]: 81.63% and 36.21%
- Population Hoechst High Intensity Objects (%) [4]: 0%
- Population Membrane Permeable-Phenotype (%) [4]: 0.42% and 0%
- Population Mitochondria Different-Phenotype (%) [4]: 15.71% and 7.94%
- Population Mitotic Cells (%) [4]: 84.62% and 83.02%
- Population Normal (%) [4]: 100%
- Population Tubulin-Different-Phenotype (%) [4]: 7.64% and 3.17%
- Population Apoptotic (%) [5]: 5.76% and 12.5%
- Population Fragmented Nuclei (%) [5]: 3.26% and 4.05%
- Population Healthy Nuclei (%) [5]: 88.03% and 68.21%
- Population Hoechst High Intensity Objects (%) [5]: 0% and 2.26%
- Population Membrane Permeable-Phenotype (%) [5]: 3.85% and 1.69%
- Population Mitochondria Different-Phenotype (%) [5]: 10.61% and 18.64%
- Population Mitotic Cells (%) [5]: 94.24% and 87.5%
- Population Normal (%) [5]: 100% and 97.74%
- Population Apoptotic (%) [6]: 13.95% and 14.89%
- Population Fragmented Nuclei (%) [6]: 5.46% and 4.92%
- Population Healthy Nuclei (%) [6]: 88.11% and 79.67%
- Population Hoechst High Intensity Objects (%) [6]: 0% and 0.97%
- Population Membrane Permeable-Phenotype (%) [6]: 6.62% and 4.53%
- Population Mitochondria Different-Phenotype (%) [6]: 10.78% and 11.11%
- Population Mitotic Cells (%) [6]: 86.05% and 85.11%
- Population Normal (%) [6]: 100% and 99.03%
- Population Pyknosed Nuclei (%) [6]: 6.43% and 15.41%

Compound: Cc1onc(-c2ccccc2Cl)c1C(=O)N(C)c1ccc(Cl)cc1
- Population Apoptotic (%) [1]: 35% and 37%
- Population Fragmented Nuclei (%) [1]: 8% and 3%
- Population Healthy Nuclei (%) [1]: 79% and 84%
- Population Hoechst High Intensity Objects (%) [1]: 9% and 6%
- Population Membrane Permeable-Phenotype (%) [1]: 0%
- Population Mitochondria Different-Phenotype (%) [1]: 41% and 59%
- Population Mitotic Cells (%) [1]: 64% and 62%
- Population Normal (%) [1]: 90% and 93%
- Population Pyknosed Nuclei (%) [1]: 12%
- Population Tubulin-Different-Phenotype (%) [1]: 25%
- Total Cell Count [1]: 375 and 320
- Population Apoptotic (%) [2]: 38% and 45%
- Population Fragmented Nuclei (%) [2]: 7% and 4%
- Population Healthy Nuclei (%) [2]: 79% and 80%
- Population Hoechst High Intensity Objects (%) [2]: 12% and 6%
- Population Membrane Permeable-Phenotype (%) [2]: 0%
- Population Mitochondria Different-Phenotype (%) [2]: 49% and 65%
- Population Mitotic Cells (%) [2]: 61% and 54%
- Population Normal (%) [2]: 87% and 93%
- Population Pyknosed Nuclei (%) [2]: 13% and 14%
- Population Tubulin-Different-Phenotype (%) [2]: 43% and 35%
- Total Cell Count [2]: 357 and 330
- Population Apoptotic (%) [3]: 23% and 42%
- Population Fragmented Nuclei (%) [3]: 9% and 5%
- Population Healthy Nuclei (%) [3]: 81%
- Population Hoechst High Intensity Objects (%) [3]: 5% and 3%
- Population Membrane Permeable-Phenotype (%) [3]: 1%
- Population Mitochondria Different-Phenotype (%) [3]: 21% and 44%
- Population Mitotic Cells (%) [3]: 76% and 57%
- Population Normal (%) [3]: 94% and 96%
- Population Pyknosed Nuclei (%) [3]: 9% and 12%
- Population Tubulin-Different-Phenotype (%) [3]: 14% and 18%
- Total Cell Count [3]: 523 and 383
- Population Apoptotic (%) [4]: 45% and 29%
- Population Fragmented Nuclei (%) [4]: 8% and 7%
- Population Healthy Nuclei (%) [4]: 79% and 82%
- Population Hoechst High Intensity Objects (%) [4]: 5% and 3%
- Population Membrane Permeable-Phenotype (%) [4]: 1% and 0%
- Population Mitochondria Different-Phenotype (%) [4]: 32% and 47%
- Population Mitotic Cells (%) [4]: 54% and 70%
- Population Normal (%) [4]: 94% and 96%
- Population Pyknosed Nuclei (%) [4]: 12% and 9%
- Population Tubulin-Different-Phenotype (%) [4]: 20%
- Total Cell Count [4]: 478 and 413
- Population Apoptotic (%) [5]: 21% and 31%
- Population Fragmented Nuclei (%) [5]: 14% and 11%
- Population Healthy Nuclei (%) [5]: 79% and 82%
- Population Hoechst High Intensity Objects (%) [5]: 2%
- Population Membrane Permeable-Phenotype (%) [5]: 0% and 1%
- Population Mitochondria Different-Phenotype (%) [5]: 11% and 23%
- Population Mitotic Cells (%) [5]: 78% and 68%
- Population Normal (%) [5]: 97%
- Population Pyknosed Nuclei (%) [5]: 6% and 5%
- Population Tubulin-Different-Phenotype (%) [5]: 9% and 12%
- Total Cell Count [5]: 932 and 620
- Population Apoptotic (%) [6]: 33% and 20%
- Population Fragmented Nuclei (%) [6]: 14% and 12%
- Population Healthy Nuclei (%) [6]: 76% and 81%
- Population Hoechst High Intensity Objects (%) [6]: 3%
- Population Membrane Permeable-Phenotype (%) [6]: 1% and 0%
- Population Mitochondria Different-Phenotype (%) [6]: 16% and 25%
- Population Mitotic Cells (%) [6]: 66% and 79%
- Population Normal (%) [6]: 96%
- Population Pyknosed Nuclei (%) [6]: 8% and 6%
- Population Tubulin-Different-Phenotype (%) [6]: 15% and 16%
- Total Cell Count [6]: 755 and 652
